Compound activity as filed in PubChem.
5HT1a antag – human 5-HT1a receptor antagonists, primary screen, cell-based, CHO, Ga15 NFAT-bla reporter; 5-hydroxytryptamine receptor 1A (Homo sapiens), P08908; CHO 5-HT1a Ga15 NFAT-bla reporter, antagonist mode; inhibition, % at 10 µM; 62,000 compounds, 0.68% hits; AID 612, 2007;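 active = inhibition above the mean of all tested compounds plus 3 SD, cut at about 43% in these data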;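 also: receptor stimulated by 5-CT agonist at 100 nM near EC80; beta-lactamase reporter measured by ratiometric fluorescence of a cleavable substrate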
5HT1E ag – 5-HT1E receptor agonists, primary screen, cell-based, HTS. 5-hydroxytryptamine receptor 1E (Homo sapiens), P28566. CHO 5-HT1E Ga15 NFAT-bla reporter, FRET; 0% DMSO wells, 100% control agonist wells. activation, % at 6 µM. 65,000 compounds, 0.69% hits. AID 574, 2007;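 active = activation above a set limit, the screen-wide mean activation plus 3 SD, cut at about 8.5% in these data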;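 also: 100% = positive control agonist at 1 µM giving full maximal response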
HTR1E antagonist – 5-HT1E receptor antagonists, primary screen, cell-based, HTS | 5-hydroxytryptamine receptor 1E (Homo sapiens), P28566 | CHO 5-HT1E Ga15 NFAT-bla reporter, FRET, antagonist | inhibition, % at 6 µM | 65,000 compounds, 0.99% hits | AID 571, 2007;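 active = inhibition above a set limit, the mean inhibition across every tested compound plus 3 SD, cut at about 29% in these data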;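 also: signal is the 460 over 535 nm emission ratio of beta-lactamase substrate; 0% = agonist plus DMSO wells and 100% = wells without agonist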
S1P3 agonist – human S1P3 receptor agonists, primary screen, cell-based, primary and confirmation, NFAT-BLA reporter; activation, % at 4.5 µM; AID 373, 2006; Sphingosine 1-phosphate receptor 3 (Homo sapiens), Q99500; 60,000 compounds, 0.1% hits; S1P3 NFAT-BLA reporter cells, agonism, FRET ratio; relative to 1 µM S1P, basal subtracted;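 active = activation above the screen-wide mean plus 3 SD, cut at about 4.5% in these data, passing the limit was not always enough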
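Material: Human S1P3 NFAT-BLA reporter CHO cells | Incubation: Overnight plating, 4 h compound 37 °C, 2 h substrate RT | Signal: FRET β-lactamase substrate fluorescence, excitation 405 nm, 460/535 nm emission ratio, background-subtracted | Compound: 4.5 µM final, single dose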
S1P1 ag pot – S1P1 agonists and agonism potentiators, primary screen, cell-based, primary and confirmation screens, CRE-bla reporter. Sphingosine 1-phosphate receptor 1 (Homo sapiens), P21453. S1P1 CRE-bla cells, forskolin, beta-lactamase FRET, potentiator mode; S1P1 agonist co-added at EC20, 2 nM; 100% = saturating reference agonist, 0% = basal. activation, % at 9.5 µM. 56,000 compounds, 0.57% hits;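 active = activation above a cutoff set at the mean activation of all tested compounds plus 3 SD, cut at about 54% in these data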;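 also: forskolin at 4 µM as EC80 and the EC20 agonist is SEW2871; 100% = SEW2871 at its EC100 plus forskolin at EC80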
Target sequence (P21453 whole entry, looked up): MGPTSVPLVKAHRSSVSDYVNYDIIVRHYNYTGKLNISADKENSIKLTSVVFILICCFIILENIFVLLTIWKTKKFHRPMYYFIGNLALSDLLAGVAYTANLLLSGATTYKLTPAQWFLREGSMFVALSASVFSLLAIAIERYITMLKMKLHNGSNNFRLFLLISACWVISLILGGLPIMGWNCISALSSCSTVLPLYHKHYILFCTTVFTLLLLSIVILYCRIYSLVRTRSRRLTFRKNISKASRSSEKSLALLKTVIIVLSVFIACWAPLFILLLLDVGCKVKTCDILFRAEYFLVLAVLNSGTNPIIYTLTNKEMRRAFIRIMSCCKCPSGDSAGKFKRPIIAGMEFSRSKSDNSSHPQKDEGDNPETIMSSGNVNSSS
5HT1a ag – human 5-HT1a receptor agonists, primary screen, cell-based, CHO, Ga15 NFAT-bla reporter; 5-hydroxytryptamine receptor 1A (Homo sapiens), P08908; CHO 5-HT1a Ga15 NFAT-bla reporter, FRET ratio; 0% basal, 100% maximal reference agonist; activation, % at 10 µM; 65,000 compounds, 0.56% hits; AID 567, 2006;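 active = activation above the screen-wide mean activation plus 3 SD, cut at about 19% in these data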;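 also: 0% = DMSO wells and 100% = 5-CT at EC100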
* marks the source's active call; other numbers are inactive results; · = not tested or not shown. Rows were chosen to be rich in hits. Some 3% of all compounds tested hit in one or more screens of this group.

SMILES	5HT1a antag	5HT1E ag	HTR1E antagonist	S1P3 agonist	S1P1 ag pot	5HT1a ag
CC(=O)OC(C(=O)NC1CCCCC1)c1ccc(C#N)cc1 (stereo not drawn)	2	-1	9	0	-15	-3
CN(C)CCCn1c(NC(=O)C2CCCCC2)nc2ccccc21	·	54*	-7	-2	17	0
CCOC(=O)CCS(=O)(=O)c1nc(-c2ccccc2)cc(C(F)(F)F)n1	86*	1	54*	-1	·	0
C=CCn1c(=O)c2c(C)c(C)sc2n2c(Nc3ccccc3)nnc12	-10	1	8	0	-12	2
O=C(COc1ccc(Cl)cc1Cl)Nc1ccc(Cl)cn1	-8	1	-13	0	-10	-1
COc1ccc(C2=Nn3c(nnc3-c3ccccc3OC)SC2)cc1OC	75*	2	87*	0	-62	-1
CS/C(=N\S(=O)(=O)c1cccs1)NC(=O)CSc1nc2ccccc2s1	12	0	-4	0	8	1
OC1(c2ccc(F)cc2)CCN(Cc2nnnn2Cc2cccs2)CC1	0	0	2	0	5	-1
COC(=O)C1=C(CSCc2ccco2)NC(=O)NC1c1cc(C)ccc1C (stereo not drawn)	1	-1	-1	-1	6	2
CCOC(=O)CSC1=C(C#N)C(c2ccc(Cl)cc2)CC(=O)N1 (stereo not drawn)	3	1	19	0	-11	-1
COC(=O)C1C(=O)NC(SC)=C(C#N)C1c1ccccc1F (stereo not drawn)	5	0	1	-1	3	-4
c1ccc(N2CCN(Cc3ccnc4ccccc34)CC2)cc1	15	1	17	-2	78*	1
c1ccc(Cn2nnc3c(Nc4ccc5c(c4)OCO5)nc(C4CC4)nc32)cc1	20	2	0	-1	39	22*
COc1cccc(N2CCN(Cc3coc4c(Cl)cc(Cl)cc4c3=O)CC2)c1	-1	32*	-4	0	-5	1
CC(=O)c1cc2c(cc1NC(=O)c1cc(C)nn1-c1ccccc1)OCO2	17	1	9	-1	-6	24*
COCCn1c(SCC(=O)c2ccc(Cl)cc2)nnc1C(C)C	-3	0	-12	0	-32	-1
CCOC(=O)CSC1=C(C#N)C(c2ccc(C)o2)CC(=O)N1 (stereo not drawn)	34	0	43*	-1	-11	-3
Cn1c2ccc(Cl)cc2c2nc3ccccc3nc21	10	0	37*	1	-104	2
O=C(CCCCCn1c(=O)[nH]c2ccccc2c1=O)NCCCN1CCN(c2ccccc2F)CC1	29	1	-1	0	13	9
Cc1nc2ccccc2c2oc(C(=O)NCc3ccccn3)cc12	1	0	-1	-1	-36	34*
CCOC(=O)c1cc2ccc(OC(=O)c3ccco3)cc2oc1=O	-308	81*	-102	28*	-291	296*
COC(=O)CNc1nc(OC)nc(N(C)C)n1	2	0	6	-1	2	0
CCOC(=O)C1(CCSC)NC(c2ccco2)C2C(=O)N(C)C(=O)C21 (stereo not drawn)	1	0	1	-1	1	-1
CCS(=O)(=O)c1ccc(S(=O)(=O)CC)s1	-12	0	-17	-1	-25	-3
O=C(Nc1nc(-c2ccc(Cl)s2)cs1)c1ccncc1	21	0	4	-1	126*	-5
O=C(NCCc1c[nH]c2ccccc12)c1ccc(S(=O)(=O)NCc2ccco2)cc1	7	13*	10	·	·	1
